Assay results from ChEMBL document CHEMBL1122238, “Synthesis of analogues of pepstatin. Effect of structure in subsites P1', P2', and P2 on inhibition of porcine pepsin” (J Med Chem, 1983).
Non-standard residues stand in square brackets, D forms with d. Residues, ends and D or L forms follow the SMILES beside them. *: point of attachment. Sta = CC(C)C[C@H](N)[C@@H](O)CC(=O)O; Isovaleryl = CC(C)CC(=O)*

Target: T1, Pepsin A (Sus scrofa, UniProt P00791)
Test: Tested for time independent inhibition constant against porcine pepsin
In short: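 Pepsin (porcine) cleavage of Phe-Gly-His-Phe(NO2)-Phe-Ala-Phe-OMe (Km 4.0 × 10^-5 M), monitored by spectrophotometer. Reactions started with enzyme, giving linear steady-state initial velocities. Inhibitors were usually in 1% methanol v/v, or 10% if poorly soluble. IC50 came from inhibited versus uninhibited velocity and was converted to Ki by the Cha equation, Ki = (IC50 − Et/2)(1 + S/Km)^-1.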

T1 sequence (P00791 whole entry): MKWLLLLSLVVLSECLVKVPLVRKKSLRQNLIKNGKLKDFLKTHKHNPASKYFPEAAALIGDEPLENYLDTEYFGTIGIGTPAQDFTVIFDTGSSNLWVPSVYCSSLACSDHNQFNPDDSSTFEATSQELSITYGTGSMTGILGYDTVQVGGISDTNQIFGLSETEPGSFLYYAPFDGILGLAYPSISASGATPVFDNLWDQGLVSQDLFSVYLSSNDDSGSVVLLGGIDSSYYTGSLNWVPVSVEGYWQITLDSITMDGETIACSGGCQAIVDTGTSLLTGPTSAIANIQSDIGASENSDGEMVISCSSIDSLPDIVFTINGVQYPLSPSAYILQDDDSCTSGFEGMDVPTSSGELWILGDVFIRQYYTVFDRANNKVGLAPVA

In order of falling Ki:
1. CCOC(=O)CC(O)C(CC(C)C)NC(=O)C(NC(=O)CC(C)C)C(C)C (stereo unspecified)  800 nM
2. COC(=O)C(C)NC(=O)CC(O)C(CC(C)C)NC(=O)C(NC(=O)CC(C)C)C(C)C (stereo unspecified)  600 nM
3. CC(C)CC(=O)NC(C(=O)NC(CC(C)C)C(O)CC(=O)NC(C)C)C(C)C (stereo unspecified)  300 nM
4. CNC(=O)C(C)NC(=O)CC(O)C(CC(C)C)NC(=O)C(NC(=O)CC(C)C)C(C)C (stereo unspecified)  140 nM
5. CC(C)CCNC(=O)C(C)NC(=O)CC(O)C(CC(C)C)NC(=O)CNC(=O)CC(C)C (stereo unspecified)  100 nM
6. COC(=O)CNC(=O)C(C)NC(=O)CC(O)C(CC(C)C)NC(=O)C(NC(=O)CC(C)C)C(C)C (stereo unspecified)  68 nM
7. CC(C)CCNC(=O)CNC(=O)CC(O)C(CC(C)C)NC(=O)C(NC(=O)CC(C)C)C(C)C (stereo unspecified)  56 nM
8. CC(C)CCNC(=O)C(C)NC(=O)CC(O)C(CC(C)C)NC(=O)C(CC(C)C)NC(=O)CC(C)C (stereo unspecified)  13 nM
9. CCOC(=O)C[C@H](O)[C@H](CC(C)C)NC(=O)[C@@H](NC(=O)[C@@H](NC(=O)CC(C)C)C(C)C)C(C)C (Isovaleryl-Val-Val-[Sta]-OEt)  10 nM

Target: T1, Pepsin A
Test: Tested for time dependent inhibition constant against porcine pepsin
In short: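 Porcine pepsin with synthetic heptapeptide substrate Phe-Gly-His-Phe(NO2)-Phe-Ala-Phe-OMe (Km 4.0 × 10^-5 M), followed spectrophotometrically. Enzyme preincubated with inhibitor for 10 min, and the reaction started by adding substrate. Velocities taken at apparent steady state. Inhibitor solutions generally contained 1% methanol v/v, and 10% for poorly soluble ones. IC50 converted to Ki by the Cha equation, correcting for total enzyme and S/Km.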

In order of rising Ki:
1. COC(=O)C(CC(C)C)NC(=O)C(C)NC(=O)CC(O)C(CC(C)C)NC(=O)C(NC(=O)CC(C)C)C(C)C (stereo unspecified)  1.1 nM
2. COC(=O)C(Cc1ccccc1)NC(=O)C(C)NC(=O)CC(O)C(CC(C)C)NC(=O)C(NC(=O)CC(C)C)C(C)C (stereo unspecified)  1.5 nM
3. CC(C)CCNC(=O)C(C)NC(=O)CC(O)C(CC(C)C)NC(=O)C(NC(=O)CC(C)C)C(C)C (stereo unspecified)  3 nM
4. COC(=O)[C@H](C)NC(=O)C[C@H](O)[C@H](CC(C)C)NC(=O)[C@@H](NC(=O)[C@@H](NC(=O)CC(C)C)C(C)C)C(C)C (Isovaleryl-VV[Sta]A-OMe)  3.5 nM
5. CC(C)CCNC(=O)C(CC(C)C)NC(=O)CC(O)C(CC(C)C)NC(=O)C(NC(=O)CC(C)C)C(C)C (stereo unspecified)  4.6 nM
6. CC(C)CC(=O)NC(C(=O)NC(CC(C)C)C(O)CC(=O)NC(C)C(=O)NC(C)C)C(C)C (stereo unspecified)  20 nM
7. CC(C)CCNC(=O)C(C)NC(=O)CC(O)C(CC(C)C)NC(=O)C(C)NC(=O)CC(C)C (stereo unspecified)  30 nM
